# Assay results reported in ChEMBL document CHEMBL4052626, “Identification of thiazolo[5,4-d]pyrimidine derivatives as potent antiproliferative agents through the drug repurposing strategy” (Eur J Med Chem, 2017).
# Activity calls are given as the source filed them. The rule behind the calls is not given here.
# Tested on: MGC-803
# Test: Induction of apoptosis in human MGC803 cells assessed as formation of apoptotic bodies at 1 to 5 uM after 24 hrs by Hoechst 33258 staining-based fluorescence microscopic analysis
# Assay type: functional, cell-based
# Conditions: not given
# In short: (§1)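 MGC803 were seeded at 2×10^5/well and allowed to adhere overnight. They were exposed to graded concentrations for 24 h, then stained with Hoechst 33258 for 30 min in the dark. Nuclear morphology was examined by fluorescence microscopy.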
row,SMILES,Activity
1,c1ccc(CSc2nc(N3CCOCC3)c3nc(Nc4ccccc4)sc3n2)cc1,Active

# Tested on: MGC-803
# Test: Induction of apoptosis in human MGC803 cells assessed as cell rounding at 1 to 5 uM after 24 hrs by Hoechst 33258 staining-based fluorescence microscopic analysis
# Assay type: functional
# Conditions: not given
# In short: as §1
row,SMILES,Activity
1,c1ccc(CSc2nc(N3CCOCC3)c3nc(Nc4ccccc4)sc3n2)cc1,Active

# Tested on: MGC-803
# Test: Induction of apoptosis in human MGC803 cells assessed as increase in cleaved caspase-9 protein levels at 1 to 5 uM after 24 by Western blot analysis
# Assay type: functional, cell-based
# Conditions: not given
# In short: (§2)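 After 24 h treatment at graded concentrations, MGC803 were lysed 30 min in RIPA buffer with protease inhibitors and spun at 12,000 rpm for 10 min at 4 °C. Protein was quantified by BCA, then run on SDS-PAGE and blotted to nitrocellulose. Membranes were blocked in 5% milk for 2 h, incubated with primary antibodies overnight at 4 °C, then secondary (1:5000) for 2 h. Detection was by ECL.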
row,SMILES,Activity
1,c1ccc(CSc2nc(N3CCOCC3)c3nc(Nc4ccccc4)sc3n2)cc1,Active

# Tested on: MGC-803
# Test: Induction of apoptosis in human MGC803 cells at 2 uM after 24 hrs by annexin V-FITC/propidium iodide staining-based assay (reference value: 2.3%)
# Assay type: functional
# Conditions: not given
row,SMILES,Activity
1,c1ccc(CSc2nc(N3CCOCC3)c3nc(Nc4ccccc4)sc3n2)cc1,43.8%

# Tested on: MGC-803
# Test: Antiproliferative activity against human MGC803 cells after 72 hrs by MTT assay
# Assay type: functional, cell-based
# Conditions: MGC-803, 72 h
# In short: (§3)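 Cells in exponential growth were plated at 3,000 per well and left 24 h. Medium was then replaced with fresh medium holding graded compound concentrations, and incubation ran 72 h. Viability was read by MTT at 570 nm.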
row,SMILES,IC50
1,CCCSc1nc(N2CCN(Cc3ccccc3)CC2)c2nc(Nc3ccccc3)sc2n1,18.8 µM
2,CCCSc1nc(Nc2ccc(Cl)cc2)c2nc(Nc3ccccc3)sc2n1,12.5 µM
3,CCCSc1nc(N2CCOCC2)c2nc(Nc3ccccc3Cl)sc2n1,3.4 µM
4,CCCSc1nc(N2CCOCC2)c2nc(Nc3cccc4ccccc34)sc2n1,17.7 µM
5,CCCCc1ccc(Nc2nc(SCCC)nc3sc(Nc4ccccc4)nc23)cc1,17.4 µM
6,CCCSc1nc(NCCc2cc3ccccc3[nH]2)c2nc(Nc3ccccc3)sc2n1,6.99 µM
7,CCCSc1nc(N2CCOCC2)c2nc(Nc3ccccn3)sc2n1,9.35 µM
8,CCCSc1nc(N2CCOCC2)c2nc(Nc3ccccc3)sc2n1,5.81 µM
9,CCCSc1nc(NC2CC2)c2nc(Nc3ccccc3)sc2n1,> 64 µM
10,CCCSc1nc(Nc2ccccc2)c2nc(Nc3ccccc3)sc2n1,24.4 µM
11,CCCSc1nc(NCc2ccco2)c2nc(Nc3ccccc3)sc2n1,> 64 µM
12,CCCSc1nc(NCCc2cccs2)c2nc(Nc3ccccc3)sc2n1,11.3 µM
13,CCCSc1nc(NCc2ccc(O)cc2)c2nc(Nc3ccccc3)sc2n1,21.9 µM
14,CCCSc1nc(Nc2ccc(OC)cc2)c2nc(Nc3ccccc3)sc2n1,> 64 µM
15,CCCSc1nc(N2CCSCC2)c2nc(Nc3ccccc3)sc2n1,12.3 µM
16,c1ccc(CSc2nc(N3CCOCC3)c3nc(Nc4ccccc4)sc3n2)cc1,1.03 µM

# Tested on: MGC-803
# Test: Induction of apoptosis in human MGC803 cells after 24 hrs by annexin V-FITC/propidium iodide staining-based assay
# Assay type: functional, cell-based
# Conditions: not given
row,SMILES,Activity
1,c1ccc(CSc2nc(N3CCOCC3)c3nc(Nc4ccccc4)sc3n2)cc1,Dose-dependent effect

# Tested on: MGC-803
# Test: Induction of apoptosis in human MGC803 cells at 1 uM after 24 hrs by annexin V-FITC/propidium iodide staining-based assay (reference value: 2.3%)
# Assay type: functional
# Conditions: not given
row,SMILES,Activity
1,c1ccc(CSc2nc(N3CCOCC3)c3nc(Nc4ccccc4)sc3n2)cc1,11.5%

# Tested on: HGC-27
# Test: Antiproliferative activity against human HGC27 cells after 72 hrs by MTT assay
# Assay type: functional, cell-based
# Conditions: HGC-27, 72 h
# In short: as §3
row,SMILES,IC50
1,CCCSc1nc(N2CCN(Cc3ccccc3)CC2)c2nc(Nc3ccccc3)sc2n1,> 64 µM
2,CCCSc1nc(Nc2ccc(Cl)cc2)c2nc(Nc3ccccc3)sc2n1,20.3 µM
3,CCCSc1nc(N2CCOCC2)c2nc(Nc3ccccc3Cl)sc2n1,11.3 µM
4,CCCSc1nc(N2CCOCC2)c2nc(Nc3cccc4ccccc34)sc2n1,21.8 µM
5,O=c1[nH]cc(F)c(=O)[nH]1 [FLUOROURACIL],8.22 µM
6,CCCCc1ccc(Nc2nc(SCCC)nc3sc(Nc4ccccc4)nc23)cc1,13.1 µM
7,CCCSc1nc(NCCc2cc3ccccc3[nH]2)c2nc(Nc3ccccc3)sc2n1,16.2 µM
8,CCCSc1nc(N2CCOCC2)c2nc(Nc3ccccn3)sc2n1,8.84 µM
9,CCCSc1nc(N2CCOCC2)c2nc(Nc3ccccc3)sc2n1,9.51 µM
10,CCCSc1nc(NC2CC2)c2nc(Nc3ccccc3)sc2n1,32.4 µM
11,CCCSc1nc(Nc2ccccc2)c2nc(Nc3ccccc3)sc2n1,35.3 µM
12,CCCSc1nc(NCc2ccco2)c2nc(Nc3ccccc3)sc2n1,28 µM
13,CCCSc1nc(NCCc2cccs2)c2nc(Nc3ccccc3)sc2n1,17.7 µM
14,CCCSc1nc(NCc2ccc(O)cc2)c2nc(Nc3ccccc3)sc2n1,17.3 µM
15,CCCSc1nc(Nc2ccc(OC)cc2)c2nc(Nc3ccccc3)sc2n1,30.9 µM
16,CCCSc1nc(N2CCSCC2)c2nc(Nc3ccccc3)sc2n1,28.5 µM
17,c1ccc(CSc2nc(N3CCOCC3)c3nc(Nc4ccccc4)sc3n2)cc1,1.23 µM

# Tested on: MGC-803
# Test: Induction of apoptosis in human MGC803 cells assessed as decrease in BCL-2 protein levels at 1 to 5 uM after 24 hrs by Western blot analysis
# Assay type: functional, cell-based
# Conditions: not given
# In short: as §2
row,SMILES,Activity
1,c1ccc(CSc2nc(N3CCOCC3)c3nc(Nc4ccccc4)sc3n2)cc1,Active

# Tested on: MGC-803
# Test: Induction of apoptosis in human MGC803 cells assessed as increase in Bax protein levels after 24 by Western blot analysis
# Assay type: functional, cell-based
# Conditions: not given
# In short: as §2
row,SMILES,Activity
1,c1ccc(CSc2nc(N3CCOCC3)c3nc(Nc4ccccc4)sc3n2)cc1,Dose-dependent effect

# Tested on: MGC-803
# Test: Antimigratory activity against human MGC803 cells assessed as reduction in wound healing at 1 uM by inverted microscopic method
# Assay type: functional, cell-based
# Conditions: TDE = time-dependent effect
# In short: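 MGC803 in 24-well format were scratched with a 10 µL tip. Cells were then incubated with graded compound concentrations for the indicated times. Wound closure was photographed under an inverted microscope.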
row,SMILES,Activity
1,c1ccc(CSc2nc(N3CCOCC3)c3nc(Nc4ccccc4)sc3n2)cc1,Tde

# Tested on: MGC-803
# Test: Induction of apoptosis in human MGC803 cells at 5 uM after 24 hrs by annexin V-FITC/propidium iodide staining-based assay (reference value: 2.3%)
# Assay type: functional
# Conditions: not given
row,SMILES,Activity
1,c1ccc(CSc2nc(N3CCOCC3)c3nc(Nc4ccccc4)sc3n2)cc1,73.9%

# Tested on: MGC-803
# Test: Antiproliferative activity against human MGC803 cells assessed as reduction in colony formation at 3 uM after 9 days by crystal violet staining-based clonogenic assay relative to control
# Assay type: functional
# Conditions: MGC-803, 216 h
# In short: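 MGC803 were seeded at 1000 cells/well, allowed 24 h, then given fresh medium with graded compound concentrations for 9 days. Cells were PBS-washed, fixed in 4% paraformaldehyde and stained with 0.1% crystal violet. A colony was counted as >10 cells. Inhibition rate = (1 − treated count/control count) × 100%. Run in triplicate.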
row,SMILES,inhibition at 3 µM
1,c1ccc(CSc2nc(N3CCOCC3)c3nc(Nc4ccccc4)sc3n2)cc1,86%

# Tested on: MGC-803
# Test: Induction of apoptosis in human MGC803 cells assessed as increase in cleaved caspase-3 protein levels at 1 to 5 uM after 24 by Western blot analysis
# Assay type: functional, cell-based
# Conditions: not given
# In short: as §2
row,SMILES,Activity
1,c1ccc(CSc2nc(N3CCOCC3)c3nc(Nc4ccccc4)sc3n2)cc1,Active

# Tested on: GES1
# Test: Cytotoxicity against human GES-1 cells after 72 hrs by MTT assay
# Assay type: cell-based
# Conditions: GES1, 72 h
# In short: as §3
row,SMILES,IC50
1,c1ccc(CSc2nc(N3CCOCC3)c3nc(Nc4ccccc4)sc3n2)cc1,39 µM

# Tested on: NCI-H1650
# Test: Antiproliferative activity against human NCI-H1650 cells after 72 hrs by MTT assay
# Assay type: functional, cell-based
# Conditions: NCI-H1650, 72 h
# In short: as §3
row,SMILES,IC50
1,CCCSc1nc(N2CCN(Cc3ccccc3)CC2)c2nc(Nc3ccccc3)sc2n1,27 µM
2,CCCSc1nc(Nc2ccc(Cl)cc2)c2nc(Nc3ccccc3)sc2n1,12 µM
3,CCCSc1nc(N2CCOCC2)c2nc(Nc3ccccc3Cl)sc2n1,21.7 µM
4,CCCSc1nc(N2CCOCC2)c2nc(Nc3cccc4ccccc34)sc2n1,9.73 µM
5,O=c1[nH]cc(F)c(=O)[nH]1 [FLUOROURACIL],12.5 µM
6,CCCCc1ccc(Nc2nc(SCCC)nc3sc(Nc4ccccc4)nc23)cc1,14.8 µM
7,CCCSc1nc(NCCc2cc3ccccc3[nH]2)c2nc(Nc3ccccc3)sc2n1,9.62 µM
8,CCCSc1nc(N2CCOCC2)c2nc(Nc3ccccn3)sc2n1,7.73 µM
9,CCCSc1nc(N2CCOCC2)c2nc(Nc3ccccc3)sc2n1,4.18 µM
10,CCCSc1nc(NC2CC2)c2nc(Nc3ccccc3)sc2n1,41.7 µM
11,CCCSc1nc(Nc2ccccc2)c2nc(Nc3ccccc3)sc2n1,12.1 µM
12,CCCSc1nc(NCc2ccco2)c2nc(Nc3ccccc3)sc2n1,26.1 µM
13,CCCSc1nc(NCCc2cccs2)c2nc(Nc3ccccc3)sc2n1,10 µM
14,CCCSc1nc(NCc2ccc(O)cc2)c2nc(Nc3ccccc3)sc2n1,9.23 µM
15,CCCSc1nc(Nc2ccc(OC)cc2)c2nc(Nc3ccccc3)sc2n1,20.7 µM
16,CCCSc1nc(N2CCSCC2)c2nc(Nc3ccccc3)sc2n1,12.9 µM
17,c1ccc(CSc2nc(N3CCOCC3)c3nc(Nc4ccccc4)sc3n2)cc1,2.1 µM

# Tested on: not listed separately
# Test: Selectivity index, ratio of IC50 for human GES-1 cells to IC50 for human MGC803 cells
# Assay type: functional
# Conditions: not given
# In short: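 SI equals IC50 in GES-1 divided by IC50 in MGC803. Both IC50s come from 72 h exposure in the MTT viability assay, with 3,000 cells/well plated 24 h before dosing. Each is the mean ± SD of three independent experiments.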
row,SMILES,Ratio IC50
1,c1ccc(CSc2nc(N3CCOCC3)c3nc(Nc4ccccc4)sc3n2)cc1,37.8

# Tested on: MGC-803
# Test: Induction of apoptosis in human MGC803 cells assessed as chromatin shrinkage at 1 to 5 uM after 24 hrs by Hoechst 33258 staining-based fluorescence microscopic analysis
# Assay type: functional, cell-based
# Conditions: not given
# In short: as §1
row,SMILES,Activity
1,c1ccc(CSc2nc(N3CCOCC3)c3nc(Nc4ccccc4)sc3n2)cc1,Active
